Laboratory results taken from ChEMBL document CHEMBL2331506, “Design, synthesis, antiviral and cytostatic evaluation of novel isoxazolidine nucleotide analogues with a carbamoyl linker” (Bioorg Med Chem, 2013).
Calls of active or inactive are those of the source.

How the values were obtained:
[1] = tested on: Vesicular stomatitis virus; assay: Antiviral activity against Vesicular stomatitis virus infected in human HEL cells assessed as reduction of virus-induced cytopathogenicity at 250 uM; assay type: functional, organism-based
How it was run: (§1)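 Confluent cell monolayers were infected with 100 CCID50 of virus while exposed to varying compound concentrations. Cytopathicity was scored once it was complete in untreated infected controls. EC50 was taken as the concentration that reduced virus-induced cytopathogenicity by 50%.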

[2] = tested on: Influenza A virus; assay: Antiviral activity against Influenza A virus H1N1 infected in dog MDCK cells assessed as reduction of virus-induced cytopathogenicity at 250 uM; assay type: functional, organism-based; how it was run: as §1
[3] = tested on: Human immunodeficiency virus 2; assay: Antiviral activity against Human immunodeficiency virus 2 ROD infected in human CEM cells assessed as reduction of virus-induced giant cell formation at 250 uM after 4 to 5 days; assay type: functional, organism-based; details: CCRF-CEM
How it was run: (§2)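 CEM cells at 3 × 10^5 cells/mL were infected with HIV at 100 CCID50 per mL in the presence of compound dilutions. They were held 4–5 days at 37 °C in humidified CO2. Syncytium (giant cell) formation was scored microscopically, and EC50 was taken as the concentration inhibiting giant cell formation by 50%.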

[4] = tested on: Human alphaherpesvirus 1; assay: Antiviral activity against thymidine kinase-deficient, ACV-resistant Herpes simplex virus 1 KOS infected in human HEL cells assessed as reduction of virus-induced cytopathogenicity at 250 uM; assay type: functional, organism-based; how it was run: as §1
[5] = tested on: HEL; assay: Cytotoxicity against human HEL cells assessed as alteration of cell morphology up to 100 uM by microscopic analysis; assay type: cell-based
How it was run: (§3)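 Uninfected host-cell cultures were exposed to compound and examined by microscopy. Cytotoxicity was expressed as the minimum cytotoxic concentration (MCC) causing a microscopically detectable alteration of normal cell morphology.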

[6] = tested on: Vesicular stomatitis virus; assay: Antiviral activity against Vesicular stomatitis virus infected in human HeLa cells assessed as reduction of virus-induced cytopathogenicity at 250 uM; assay type: functional, organism-based; how it was run: as §1
[7] = tested on: Influenza A virus; assay: Antiviral activity against Influenza A virus H3N2 infected in dog MDCK cells assessed as reduction of virus-induced cytopathogenicity at 250 uM; assay type: functional, organism-based; how it was run: as §1
[8] = tested on: Sindbis virus; assay: Antiviral activity against Sindbis virus infected in african green monkey Vero cells assessed as reduction of virus-induced cytopathogenicity at 250 uM; assay type: functional, organism-based
How it was run: (§4)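 Confluent monolayers (HEL fibroblasts, Vero, or HeLa cells as listed) were infected with 100 CCID50 of virus in the presence of varying compound concentrations. Virus-induced cytopathicity or plaque formation was scored once cytopathicity was complete in untreated infected controls. EC50 was taken as the concentration reducing cytopathogenicity or plaque formation by 50%.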

[9] = tested on: Mammalian orthoreovirus 1; assay: Antiviral activity against Reovirus 1 infected in african green monkey Vero cells assessed as reduction of virus-induced cytopathogenicity at 250 uM; assay type: functional, organism-based; how it was run: as §4
[10] = tested on: Vero; assay: Cytotoxicity against african green monkey Vero cells assessed as alteration of cell morphology up to 100 uM by microscopic analysis; assay type: cell-based; details: chlorocebus sabaeus; how it was run: as §3
[11] = tested on: Human alphaherpesvirus 2; assay: Antiviral activity against Herpes simplex virus 2 G infected in human HEL cells assessed as reduction of virus-induced cytopathogenicity at 250 uM; assay type: functional, organism-based; details: strain G; how it was run: as §4
[12] = tested on: Felid alphaherpesvirus 1; assay: Antiviral activity against Feline herpes virus infected in cat CRFK cells assessed as reduction of virus-induced cytopathogenicity at 250 uM; assay type: functional, organism-based
[13] = tested on: Influenza B virus; assay: Antiviral activity against Influenza B virus infected in dog MDCK cells assessed as reduction of virus-induced cytopathogenicity at 250 uM; assay type: functional, organism-based; how it was run: as §1
[14] = Cytotoxicity against cat CRFK cells assessed as alteration of cell morphology up to 100 uM by microscopic analysis; assay type: cell-based, Felis catus; how it was run: as §3
[15] = tested on: HeLa; assay: Cytotoxicity against human HeLa cells assessed as alteration of cell morphology up to 100 uM by microscopic analysis; assay type: cell-based; how it was run: as §3
[16] = tested on: Feline coronavirus; assay: Antiviral activity against Feline coronavirus infected in cat CRFK cells assessed as reduction of virus-induced cytopathogenicity at 250 uM; assay type: functional, organism-based
[17] = tested on: Punta Toro virus; assay: Antiviral activity against Punta Toro virus infected in african green monkey Vero cells assessed as reduction of virus-induced cytopathogenicity at 250 uM; assay type: functional, organism-based; how it was run: as §4
[18] = tested on: MDCK; assay: Cytotoxicity against dog MDCK cells assessed as alteration of cell morphology up to 100 uM by microscopic analysis; assay type: cell-based, Canis lupus familiaris; how it was run: as §3
[19] = tested on: Coxsackievirus B4; assay: Antiviral activity against Coxsackievirus B4 infected in african green monkey Vero cells assessed as reduction of virus-induced cytopathogenicity at 250 uM; assay type: functional, organism-based; how it was run: as §4
[20] = tested on: Human respirovirus 3; assay: Antiviral activity against Parainfluenza virus 3 infected in african green monkey Vero cells assessed as reduction of virus-induced cytopathogenicity at 250 uM; assay type: functional, organism-based; how it was run: as §4
[21] = tested on: Human alphaherpesvirus 1; assay: Antiviral activity against Herpes simplex virus 1 KOS infected in human HEL cells assessed as reduction of virus-induced cytopathogenicity at 250 uM; assay type: functional, organism-based; how it was run: as §4
[22] = tested on: Respiratory syncytial virus; assay: Antiviral activity against Respiratory syncytial virus long infected in human HeLa cells assessed as reduction of virus-induced cytopathogenicity at 250 uM; assay type: functional, organism-based; how it was run: as §4
[23] = tested on: Human immunodeficiency virus 1; assay: Antiviral activity against Human immunodeficiency virus 1 3B infected in human CEM cells assessed as reduction of virus-induced giant cell formation at 250 uM after 4 to 5 days; assay type: functional, organism-based; details: CCRF-CEM; how it was run: as §2

CCOP(=O)(OCC)[C@@H]1C[C@H](C(=O)Nc2ccc(F)cc2)ON1C (mixture of isomers)
inactive: inhibition [1] | inhibition [2] | inhibition [3] | inhibition [4] | inhibition [6] | inhibition [7] | inhibition [8] | inhibition [9] | inhibition [11] | inhibition [12] | inhibition [13] | inhibition [16] | inhibition [17] | inhibition [19] | inhibition [20] | inhibition [21] | inhibition [22] | inhibition [23]
Non-toxic: Activity [5] | Activity [10] | Activity [14] | Activity [15] | Activity [18]

CCOP(=O)(OCC)[C@H]1C[C@H](C(=O)Nc2ccc(F)cc2F)ON1C (mixture of isomers)
inactive: inhibition [1] | inhibition [2] | inhibition [3] | inhibition [4] | inhibition [6] | inhibition [7] | inhibition [8] | inhibition [9] | inhibition [11] | inhibition [12] | inhibition [13] | inhibition [16] | inhibition [17] | inhibition [19] | inhibition [20] | inhibition [21] | inhibition [22] | inhibition [23]
Non-toxic: Activity [5] | Activity [10] | Activity [14] | Activity [15] | Activity [18]

CCOP(=O)(OCC)[C@@H]1C[C@H](C(=O)Nc2ccc(F)cc2F)ON1C (mixture of isomers)
Non-toxic: Activity [5] | Activity [10] | Activity [14] | Activity [15] | Activity [18]
inactive: inhibition [1] | inhibition [2] | inhibition [3] | inhibition [4] | inhibition [6] | inhibition [7] | inhibition [8] | inhibition [9] | inhibition [11] | inhibition [12] | inhibition [13] | inhibition [16] | inhibition [17] | inhibition [19] | inhibition [20] | inhibition [21] | inhibition [22] | inhibition [23]

CCOP(=O)(OCC)[C@H]1C[C@H](C(=O)Nc2ccccc2Br)ON1C (mixture of isomers)
inactive: inhibition [1] | inhibition [2] | inhibition [3] | inhibition [4] | inhibition [6] | inhibition [7] | inhibition [8] | inhibition [9] | inhibition [11] | inhibition [12] | inhibition [13] | inhibition [16] | inhibition [17] | inhibition [19] | inhibition [20] | inhibition [21] | inhibition [22] | inhibition [23]
Non-toxic: Activity [5] | Activity [10] | Activity [14] | Activity [15] | Activity [18]

CCOP(=O)(OCC)[C@@H]1C[C@H](C(=O)Nc2ccccc2Br)ON1C (mixture of isomers)
Non-toxic: Activity [5] | Activity [10] | Activity [14] | Activity [15] | Activity [18]
inactive: inhibition [1] | inhibition [2] | inhibition [3] | inhibition [4] | inhibition [6] | inhibition [7] | inhibition [8] | inhibition [9] | inhibition [11] | inhibition [12] | inhibition [13] | inhibition [16] | inhibition [17] | inhibition [19] | inhibition [20] | inhibition [21] | inhibition [22] | inhibition [23]

CCOP(=O)(OCC)[C@@H]1C[C@H](C(=O)Nc2cccc(Br)c2)ON1C (mixture of isomers)
inactive: inhibition [1] | inhibition [2] | inhibition [3] | inhibition [4] | inhibition [6] | inhibition [7] | inhibition [8] | inhibition [9] | inhibition [11] | inhibition [12] | inhibition [13] | inhibition [16] | inhibition [17] | inhibition [19] | inhibition [20] | inhibition [21] | inhibition [22] | inhibition [23]
Non-toxic: Activity [5] | Activity [10] | Activity [14] | Activity [15] | Activity [18]

CCOP(=O)(OCC)[C@@H]1C[C@H](C(=O)Nc2ccccc2[N+](=O)[O-])ON1C (mixture of isomers)
inactive: inhibition [1] | inhibition [2] | inhibition [3] | inhibition [4] | inhibition [6] | inhibition [7] | inhibition [8] | inhibition [9] | inhibition [11] | inhibition [12] | inhibition [13] | inhibition [16] | inhibition [17] | inhibition [19] | inhibition [20] | inhibition [21] | inhibition [22] | inhibition [23]
Non-toxic: Activity [5] | Activity [10] | Activity [14] | Activity [15] | Activity [18]

CCOP(=O)(OCC)[C@@H]1C[C@@H](C(=O)Nc2ccccc2Cl)ON1C (racemic)
Non-toxic: Activity [5] | Activity [10] | Activity [14] | Activity [15] | Activity [18]
inactive: inhibition [1] | inhibition [2] | inhibition [3] | inhibition [4] | inhibition [6] | inhibition [7] | inhibition [8] | inhibition [9] | inhibition [11] | inhibition [12] | inhibition [13] | inhibition [16] | inhibition [17] | inhibition [19] | inhibition [20] | inhibition [21] | inhibition [22] | inhibition [23]
